Measurements from ChEMBL document CHEMBL1275434, “In vitro evaluation of CBR-2092, a novel rifamycin-quinolone hybrid antibiotic: studies of the mode of action in Staphylococcus aureus” (Antimicrob Agents Chemother, 2008).
pIC50: −log10 of the molar value. In brackets after ≈: the same amount, converted by molar mass. Activity calls are given as the source filed them. No cut-off for these calls is given here.

Experiments:
Staphylococcus aureus [1] = experiment: Antimicrobial activity against Staphylococcus aureus CB1884; format: functional
Staphylococcus aureus [2] = experiment: Antimicrobial activity against Staphylococcus aureus CB1887 harboring rpoB R484H, L520 deficient gyrA, […], R236 duplicated parC and parC H103Y mutant genes selected after ABT-719 exposure for 20 days; format: functional; settings: CB1887, 480 h
Staphylococcus aureus [3] = experiment: Antimicrobial activity against Staphylococcus aureus CB370 harboring rpoB H481Y mutant gene; format: functional
Staphylococcus aureus [4] = experiment: Antimicrobial activity against Staphylococcus aureus CB814 harboring […] and parC S80F mutant genes; format: functional
Staphylococcus aureus [5] = experiment: Antimicrobial activity against Staphylococcus aureus CB1952 harboring rpoB S486L, gyrA […], gyrA E88Q, gyrA G532S, parC S80F, parC E84L mutant genes selected after CBR-2092 exposure for 21 days; format: functional; settings: CB1952, 504 h
Staphylococcus aureus [6] = experiment: Antimicrobial activity against Staphylococcus aureus CB815 harboring rpoB H481Y, gyrA […] and parC S80F mutant genes; format: functional
Staphylococcus aureus [7] = experiment: Antimicrobial activity against Staphylococcus aureus CB1953 harboring rpoB H481Y, gyrA S84L, gyrA V598I, parC S80F, parC R570H mutant genes selected after CBR-2092 exposure for 7 days; format: functional; settings: CB1953, 168 h
Staphylococcus aureus [8] = experiment: Antimicrobial activity against Staphylococcus aureus CB1954 harboring rpoB H481Y, gyrA S84L, K809 deficient gyrA, parC S80F, parC A523D mutant genes selected after CBR-2092 exposure for 7 days; format: functional; settings: CB1954, 168 h
Procedure, shortened: (§1)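 CLSI broth microdilution MIC in cation-adjusted Mueller-Hinton (MHII) broth supplemented with 0.002% (vol/vol) polysorbate 80, included to limit compound loss to plastic surfaces.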

[9] = Inhibition of Staphylococcus aureus wild-type RNA polymerase RpoB
Procedure, shortened: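 Recombinant S. aureus σA RNA polymerase holoenzyme in a single-round transcription assay using the pGL2B-T7A1-G-less template. The 272-nucleotide G-less RNA product was quantified by gel electrophoresis. IC50 is the concentration halving the product formed without test agent.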

[10] = Inhibition of Staphylococcus aureus RpoB H481Y mutant
Procedure, shortened: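 Recombinant S. aureus σA RNA polymerase holoenzyme carrying RpoB H481Y. Single-round transcription of the pGL2B-T7A1-G-less template. The 272-nt G-less RNA product is quantified by gel electrophoresis. IC50 is the concentration that inhibits 50% of product formed without inhibitor.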

Staphylococcus aureus [11] = experiment: Antimicrobial activity against Staphylococcus aureus CB190 by broth microdilution method; format: functional
Staphylococcus aureus [12] = experiment: Antimicrobial activity against Staphylococcus aureus CB811 harboring quinolone-resistant gyrA S84L mutant gene by broth microdilution method; format: functional; procedure, shortened: as §1
Staphylococcus aureus [13] = experiment: Antimicrobial activity against Staphylococcus aureus CB808 harboring quinolone-resistant parC S80F mutant gene by broth microdilution method; format: functional; procedure, shortened: as §1
Staphylococcus aureus [14] = experiment: Antimicrobial activity against Staphylococcus aureus CB814 harboring fluoroquinolone-resistant gyrA S84L and parC S80F mutant genes by broth microdilution method; format: functional; procedure, shortened: as §1
Staphylococcus aureus [15] = experiment: Antimicrobial activity against Staphylococcus aureus CB370 harboring rifampin-resistant rpoB H481Y mutant gene by broth microdilution method; format: functional; procedure, shortened: as §1
Staphylococcus aureus [16] = experiment: Antimicrobial activity against Staphylococcus aureus CB812 harboring rpo B H481Y and gyrA S84L mutant genes by broth microdilution method; format: functional; procedure, shortened: as §1
Staphylococcus aureus [17] = experiment: Inhibition of DNA synthesis in Staphylococcus aureus CB190 assessed as decrease in [methyl-3H]thymidine incorporation at 0.032 ug/ml; format: functional, organism-based
Staphylococcus aureus [18] = experiment: Inhibition of RNA synthesis in Staphylococcus aureus CB190 assessed as decrease in [5,6-3H]uridine incorporation at 0.032 ug/ml; format: functional, organism-based
Staphylococcus aureus [19] = experiment: Inhibition of protein synthesis in Staphylococcus aureus CB190 assessed as decrease in L-[3,4,5-3H]leucine incorporation at 0.032 ug/ml; format: functional, organism-based
Staphylococcus aureus [20] = experiment: Inhibition of cell wall synthesis in Staphylococcus aureus CB190 assessed as decrease in [2,3-3H]D-alanine incorporation at 0.032 ug/ml; format: functional, organism-based
Staphylococcus aureus [21] = experiment: Inhibition of DNA synthesis in rifamycin-resistant Staphylococcus aureus CB370 harboring rpoB H481Y mutant gene assessed as [methyl-3H]thymidine incorporation at 0.032 ug/ml; format: functional, organism-based
Procedure, shortened: (§2)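 Macromolecular synthesis time course in S. aureus, measuring incorporation of [methyl-3H]thymidine (DNA), [5,6-3H]uridine (RNA) or [2,3-3H]D-alanine (cell wall). At each time point, incorporation is expressed as percent of the DMSO-treated control culture. Incorporation at time zero is set to 100%.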

Staphylococcus aureus [22] = experiment: Inhibition of RNA synthesis in rifamycin-resistant Staphylococcus aureus CB370 harboring rpoB H481Y mutant gene assessed as [5,6-3H]uridine incorporation at 0.032 ug/ml; format: functional, organism-based; procedure, shortened: as §2
Staphylococcus aureus [23] = experiment: Inhibition of protein synthesis in rifamycin-resistant Staphylococcus aureus CB370 harboring rpoB H481Y mutant gene assessed as L-[3,4,5-3H]leucine incorporation at 0.032 ug/ml; format: functional, organism-based
Procedure, shortened: (§3)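 Time-course radiolabel incorporation in S. aureus cultures with test agent. Precursors: [methyl-3H]thymidine (DNA), [5,6-3H]uridine (RNA), L-[3,4,5-3H]leucine (protein), [2,3-3H]D-alanine (cell wall). At each time point, incorporation with agent is expressed relative to the DMSO-treated control culture as percent incorporation. Time-zero incorporation is set to 100%.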

Staphylococcus aureus [24] = experiment: Inhibition of cell wall synthesis in rifamycin-resistant Staphylococcus aureus CB370 harboring rpoB H481Y mutant gene assessed as [2,3-3H]D-alanine incorporation at 0.032 ug/ml; format: functional, organism-based; procedure, shortened: as §2
Staphylococcus aureus [25] = experiment: Inhibition of DNA synthesis in quinolone-resistant Staphylococcus aureus CB814 harboring gyrA S84L and parC S80F mutant genes assessed as decrease in [methyl-3H]thymidine incorporation at 0.032 ug/ml; format: functional, organism-based; procedure, shortened: as §2
Staphylococcus aureus [26] = experiment: Inhibition of RNA synthesis in quinolone-resistant Staphylococcus aureus CB814 harboring gyrA S84L and parC S80F mutant genes assessed as decrease in [5,6-3H]uridine incorporation at 0.032 ug/ml; format: functional, organism-based; procedure, shortened: as §2
Staphylococcus aureus [27] = experiment: Inhibition of protein synthesis in quinolone-resistant Staphylococcus aureus CB814 harboring gyrA S84L and parC S80F mutant genes assessed as decrease in L-[3,4,5-3H]leucine incorporation at 0.032 ug/ml; format: functional, organism-based; procedure, shortened: as §3
Staphylococcus aureus [28] = experiment: Inhibition of cell wall synthesis in quinolone-resistant Staphylococcus aureus CB814 harboring gyrA S84L and parC S80F mutant genes assessed as decrease in [2,3-3H]D-alanine incorporation at 0.032 ug/ml; format: functional, organism-based; procedure, shortened: as §2
Staphylococcus aureus [29] = experiment: Antimicrobial activity against rifampin-sensitive Staphylococcus aureus CB190 by broth microdilution method; format: functional; procedure, shortened: as §1
Staphylococcus aureus [30] = experiment: Antimicrobial activity against rifampin-sensitive Staphylococcus aureus CB190 harboring rpoB H481Y mutant gene by broth microdilution method; format: functional; procedure, shortened: as §1
Staphylococcus aureus [31] = experiment: Antimicrobial activity against rifampin-sensitive Staphylococcus aureus CB190 harboring rpoB Q468L mutant gene by broth microdilution method; format: functional; procedure, shortened: as §1
Staphylococcus aureus [32] = experiment: Antimicrobial activity against rifampin-sensitive Staphylococcus aureus CB190 harboring rpoB Q468K mutant gene by broth microdilution method; format: functional; procedure, shortened: as §1
Staphylococcus aureus [33] = experiment: Antimicrobial activity against rifampin-sensitive Staphylococcus aureus CB190 harboring rpo BH481D mutant gene by broth microdilution method; format: functional; procedure, shortened: as §1
Staphylococcus aureus [34] = experiment: Antimicrobial activity against rifampin-sensitive Staphylococcus aureus CB190 harboring rpoB H472 mutant gene by broth microdilution method; format: functional; procedure, shortened: as §1
Staphylococcus aureus [35] = experiment: Antimicrobial activity against rifampin-sensitive Staphylococcus aureus CB190 harboring rpoB D471Y mutant gene by broth microdilution method; format: functional; procedure, shortened: as §1
Staphylococcus aureus [36] = experiment: Antimicrobial activity against rifampin-sensitive Staphylococcus aureus CB190 harboring rpoB E473 mutant gene by broth microdilution method; format: functional; procedure, shortened: as §1
Staphylococcus aureus [37] = experiment: Antimicrobial activity against rifampin-sensitive Staphylococcus aureus CB190 harboring rpoB H481N mutant gene by broth microdilution method; format: functional; procedure, shortened: as §1
Staphylococcus aureus [38] = experiment: Antimicrobial activity against rifampin-sensitive Staphylococcus aureus CB190 harboring rpoB N474K mutant gene by broth microdilution method; format: functional; procedure, shortened: as §1
Staphylococcus aureus [39] = experiment: Antimicrobial activity against rifampin-sensitive Staphylococcus aureus CB190 harboring rpoB A477V mutant gene by broth microdilution method; format: functional; procedure, shortened: as §1
Staphylococcus aureus [40] = experiment: Antimicrobial activity against rifampin-sensitive Staphylococcus aureus CB190 harboring rpoB D471G mutant gene by broth microdilution method; format: functional; procedure, shortened: as §1
Staphylococcus aureus [41] = experiment: Antimicrobial activity against Staphylococcus aureus CB809 harboring rpoB H481Y and parC S80F mutant genes by broth microdilution method
Staphylococcus aureus [42] = experiment: Antimicrobial activity against Staphylococcus aureus CB815 harboring rpoB H481Y, gyrA S84L and parC S80F mutant genes by broth microdilution method
Staphylococcus aureus [43] = experiment: Antimicrobial activity against Staphylococcus aureus CB1947 harboring rpoB H481Y, gyrA S84L, E697 deficient gyrA, parC G167V mutant genes selected after CBR-2092 exposure for 20 days; settings: CB1947, 480 h

For `CO[C@H]1/C=C/O[C@@]2(C)Oc3c(C)c(O)c4c(O)c(c(/C=N/N5CCN(C)CC5)c(O)c4c3C2=O)NC(=O)/C(C)=C\C=C\[C@H](C)[C@H](O)[C@@H](C)[C@@H](O)[C@@H](C)[C@H](OC(C)=O)[C@@H]1C` [RIFAMPIN], the MIC (Staphylococcus aureus [1]) was > 250 µg/mL, the MIC (Staphylococcus aureus [2]) was > 250 µg/mL and the MIC (Staphylococcus aureus [3]) was > 250 µg/mL. For the same molecule, the MIC (Staphylococcus aureus [4]) was 0.008 µg/mL (≈ 0.00972 µM), the MIC (Staphylococcus aureus [5]) was > 250 µg/mL and the MIC (Staphylococcus aureus [6]) was > 125 µg/mL. For the same molecule, the MIC (Staphylococcus aureus [7]) was > 125 µg/mL, the MIC (Staphylococcus aureus [8]) was > 125 µg/mL and the pIC50 [9] was 7.82. The pIC50 [10] was < 4.60, the MIC (Staphylococcus aureus [11]) was 0.008 µg/mL (≈ 0.00972 µM) and the MIC (Staphylococcus aureus [12]) was 0.008 µg/mL (≈ 0.00972 µM). For the same molecule, the MIC (Staphylococcus aureus [13]) was 0.008 µg/mL (≈ 0.00972 µM), the MIC (Staphylococcus aureus [14]) was 0.008 µg/mL (≈ 0.00972 µM) and the MIC (Staphylococcus aureus [15]) was > 250 µg/mL. The MIC (Staphylococcus aureus [16]) was > 250 µg/mL, the Activity (Staphylococcus aureus [17]) was “Active” and the Activity (Staphylococcus aureus [18]) was “Active”. For the same molecule, the Activity (Staphylococcus aureus [19]) was “Active”, the Activity (Staphylococcus aureus [20]) was “Active” and the Activity (Staphylococcus aureus [21]) was “inactive”. The Activity (Staphylococcus aureus [22]) was “inactive”, the Activity (Staphylococcus aureus [23]) was “inactive” and the Activity (Staphylococcus aureus [24]) was “inactive”. The Activity (Staphylococcus aureus [25]) was “Active”, the Activity (Staphylococcus aureus [26]) was “Active” and the Activity (Staphylococcus aureus [27]) was “Active”. The Activity (Staphylococcus aureus [28]) was “Active”, the MIC (Staphylococcus aureus [29]) was 0.008 µg/mL (≈ 0.00972 µM) and the MIC (Staphylococcus aureus [30]) was > 64 µg/mL. For the same molecule, the MIC (Staphylococcus aureus [31]) was > 64 µg/mL, the MIC (Staphylococcus aureus [32]) was > 64 µg/mL and the MIC (Staphylococcus aureus [33]) was > 64 µg/mL. It also gave an MIC (Staphylococcus aureus [34]) of 32 µg/mL (≈ 38.9 µM), an MIC (Staphylococcus aureus [35]) of 16 µg/mL (≈ 19.4 µM) and an MIC (Staphylococcus aureus [36]) of 8 µg/mL (≈ 9.72 µM). It also gave an MIC (Staphylococcus aureus [37]) of 2 µg/mL (≈ 2.43 µM), an MIC (Staphylococcus aureus [38]) of 2 µg/mL (≈ 2.43 µM) and an MIC (Staphylococcus aureus [39]) of 1 µg/mL (≈ 1.22 µM). The MIC (Staphylococcus aureus [40]) was 0.25 µg/mL (≈ 0.304 µM), the MIC (Staphylococcus aureus [41]) was > 250 µg/mL and the MIC (Staphylococcus aureus [42]) was > 250 µg/mL. The MIC (Staphylococcus aureus [43]) was > 250 µg/mL.
In the case of `C[C@H]1COc2c(N3CCN(C)CC3)c(F)cc3c(=O)c(C(=O)O)cn1c23.C[C@H]1COc2c(N3CCN(C)CC3)c(F)cc3c(=O)c(C(=O)O)cn1c23.O` [LEVOFLOXACIN], the MIC (Staphylococcus aureus [11]) was 0.25 µg/mL, the MIC (Staphylococcus aureus [12]) was 0.25 µg/mL and the MIC (Staphylococcus aureus [13]) was 1 µg/mL. For the same molecule, the MIC (Staphylococcus aureus [14]) was 8 µg/mL, the MIC (Staphylococcus aureus [15]) was 0.25 µg/mL and the MIC (Staphylococcus aureus [16]) was 0.25 µg/mL. It also gave an MIC (Staphylococcus aureus [41]) of 1 µg/mL and an MIC (Staphylococcus aureus [42]) of 8 µg/mL.
